Test results taken from BindingDB's records for doi:10.1021/jm060468y (Johannes Gutenberg University, 2006).

Target: T1, E-selectin (Homo sapiens, UniProt P16581)
T1 sequence (P16581 whole entry): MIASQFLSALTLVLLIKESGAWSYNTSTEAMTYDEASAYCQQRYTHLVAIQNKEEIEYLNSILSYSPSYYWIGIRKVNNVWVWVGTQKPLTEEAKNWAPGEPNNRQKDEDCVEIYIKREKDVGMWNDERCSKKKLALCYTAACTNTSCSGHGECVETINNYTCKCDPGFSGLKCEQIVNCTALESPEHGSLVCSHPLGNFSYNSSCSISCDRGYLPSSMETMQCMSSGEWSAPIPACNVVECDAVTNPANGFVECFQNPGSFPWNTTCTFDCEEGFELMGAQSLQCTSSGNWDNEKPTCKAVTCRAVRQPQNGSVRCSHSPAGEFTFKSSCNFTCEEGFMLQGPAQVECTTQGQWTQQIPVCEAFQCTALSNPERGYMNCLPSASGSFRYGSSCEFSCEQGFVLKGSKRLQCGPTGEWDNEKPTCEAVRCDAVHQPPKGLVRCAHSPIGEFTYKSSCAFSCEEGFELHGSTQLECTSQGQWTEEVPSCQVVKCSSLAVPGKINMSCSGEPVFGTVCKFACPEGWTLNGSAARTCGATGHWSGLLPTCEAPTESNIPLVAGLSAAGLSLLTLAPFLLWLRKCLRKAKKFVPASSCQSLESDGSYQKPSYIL
Assay: Inhibition of MM6 cell adhesion to recombinant E-selectin by flow chamber assay
Outline: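 Wells coated overnight at 4 °C with recombinant soluble E-selectin (5 µg/mL in PBS with Ca2+/Mg2+). Background wells had no selectin. Compound in RPMI with 1% FCS and DMSO applied for 60 min, then washed. MM6 cells (1 × 10^6/mL, RPMI + 1% FCS) perfused at 1 dyn/cm2 shear for 4 min. Cells adhering ≥30 s were counted in four random fields in the first minute by phase-contrast video microscopy. Experiments run two or three times; IC50 by curve fitting.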

Row | IC50 | Compound
1 | 28 µM | CCCCCCCCCCOc1cc(OCCCCCCCCCC)cc(OCCCCCCN(c2ccc(C(=O)O)cc2)c2ccc(C(=O)O)cc2)c1
2 | 20 µM | CCCCCCCCCCOc1cc(OCCCCCCCCCC)cc(OCCCCCCON=C(c2ccc(C(=O)O)cc2)c2ccc(C(=O)O)cc2)c1
